# The RNAGym collection of RNA variant scans (doi:10.1126/science.aae0568)
# Fewer inactive variants are shown than the library holds.
# B1: tRNA (parent)
# chain: GUUCCGUUGGCGUAAUGGUAACGCGUCUCCCUCCUAAGGAGAAGACUGCGGGUUCGAGUCCCGUACGGAACG
# Variants of: B1
# Test: yeast fitness relative to wild type (ratio to wild type); higher = fitter; tRNA-Arg(CCU), competitive growth, 37 C, YPD
# Outline: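 The tRNA-Arg(CCU) gene variants were made by chemical synthesis with a 3% per-site mutation rate at 69 sites and inserted at the native genomic locus of Saccharomyces cerevisiae. After pooling, the strains were competed in YPD at 37°C for 24 hours in six parallel replicates. Gene amplicons from the start population and each end population were read by 100-nucleotide paired-end sequencing, and Darwinian fitness relative to wild type was taken from genotype frequency changes. Genotypes needed ≥ 100 starting reads, and estimates < 0.5 were set to 0.5.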
row,Variant,yeast fitness
1,U47A G52A,0.821
2,U47A G52C,0.581
3,C46A U47A,1.04
4,G44A G58C,0.911
5,G44A G58A,0.955
6,C46U A69U,1.03
7,C46U A69C,0.976
8,A45C G63A,0.85
9,G44A U54C,0.723
10,G44C,0.985
11,G44A,0.982
12,G44U,1.01
13,C46U C49G,0.997
14,C46U C49A C60A A70C,≤ 0.5
15,A43U U64C,1.02
16,A43U G67U,0.87
17,A43U G67A,0.79
18,A43U G67C,0.778
19,G44C G50C U54G C61G U64C,≤ 0.5
20,A45G G68C,0.695
21,C46G A57U,0.907
22,C46G A57C,0.61
23,C46G U59C G68C,≤ 0.5
24,A45C U53A,0.727

row,Variant,yeast fitness
1,A45C U53C,0.823
2,G44C A65G A70C,0.682
3,G44C G56C,0.58
4,A45G C62A A69C,0.595
5,C46G G51C A70C,≤ 0.5
6,C46U G50C C55A G63A C66U,≤ 0.5
7,C46U U54C G68A,≤ 0.5
8,C46G G52A C66U,0.631
9,A45G G48C G56A,0.968
10,A45U G48C A57C G67U,≤ 0.5
11,G44C C61A,0.583
12,A45U G50A C55G A70U,≤ 0.5
13,G44C U54A C61A,0.561
14,A45C G50A A57G,0.665
15,G44A C66G,0.641
16,C46G C49G C62A,0.61
17,A45C G58A,0.977
18,A45C G58C,1.06
19,G44A A45U,0.885
20,G44U G52A C55G A69U,≤ 0.5
21,C46G A57C G58A G67A,≤ 0.5
22,A45U G50A,1.01
23,A45C G48A,0.828
24,A45U C60U G68A,0.575

row,Variant,yeast fitness
1,C46G C62G A69G,0.733
2,C46U G63A A69C,0.833
3,C46G G67A,0.912
4,C46G G67C,0.86
5,U47A G63A,0.823
6,A45U U47A C60G,≤ 0.5
7,A45U C61G C66U,0.53
8,C46A U47G C49A G52A G58C U64G A65G,≤ 0.5
9,C46U C66A,0.853
10,C46U C66G,0.949
11,G44C G58C C66U,0.653
12,A45G G58A C60U,0.584
13,C46A G48A U64G,0.951
14,C46U U54C G56A,0.642
15,A45U G56A A69C,0.766
16,A45C C49U G63A,0.74
17,G44A A65C,1.05
18,G44A A65U,0.816
19,A45C C46A C62A,0.603
20,G44A G56A U59A,0.575
21,A45C C61U,0.992
22,A45C C61A,0.797
23,C46A G52A,0.816
24,C46G C49A G68C A69G,≤ 0.5

row,Variant,yeast fitness
1,C46G G48C U64G,≤ 0.5
2,A45G A57C,0.668
3,A45U C62G A65G,0.913
4,C46A G58A,0.837
5,G44A U54C G56C,≤ 0.5
6,U47A C61G,0.69
7,U47A C61A,0.769
8,A43U U47A,0.799
9,A45G G67C,0.872
10,A45G G67A,0.961
11,A45C G51A C55A,0.516
12,G44C A69G,1.04
13,G44C A57U,0.554
14,A45G C61A A65U,≤ 0.5
15,G44C U54C U64A G68A,≤ 0.5
16,G44C G67C,0.823
17,C46A G48C U59G,0.534
18,G44C A45U U53C,0.605
19,G44C C60G,0.59
20,U47A C55A G68A,0.532
21,A45C A57U A65C,0.617
22,A45G G58A U64A,0.71
23,G44A G56C C62U,0.695
24,C46G C60A,0.576

row,Variant,yeast fitness
1,A45U A65G G68A,0.73
2,U47A A65C C66G,≤ 0.5
3,G44C G52A,0.833
4,C46U G50A C61U,0.749
5,C46G G63C G67A A70G,≤ 0.5
6,A45G G48A G56C C60G,≤ 0.5
7,A43U U53A,0.666
8,A43U U53C,0.854
9,C46U U53C,0.854
10,G44C G50A A69U,0.63
11,G44C G50C A70C,0.573
12,C46U G52A U59C,0.631
13,A45G C49U C55G C61G,0.732
14,C46G C49U A65U A69C,≤ 0.5
15,A45G C49A C62A,≤ 0.5
16,A45U C55U C62A,≤ 0.5
17,C46G C55G,0.722
18,A45C A57C G58C,0.602
19,A43U G63A,0.895
20,C46G C60A G67U,0.536
21,A45C C60U A70G,0.683
22,A45G C49G A65U,0.56
23,C46G G56A A57C C61U,0.575
24,G44A C55G,0.558

row,Variant,yeast fitness
1,C46A C49G,0.746
2,C46A C49U,0.958
3,A45U C46U U53C,0.574
4,A45C U53A C60G,0.536
5,A45G C55U C61G A69C,≤ 0.5
6,A43U G58C,0.892
7,G44A U64G,0.694
8,A45U G52C,0.642
9,C46G U54A C62U,≤ 0.5
10,G44C G68A,0.937
11,C46U C61G C66U A69U,≤ 0.5
12,U47A C66U,0.872
13,A45U U53C G67A A69C,0.635
14,A45G C46G U54G A70C,≤ 0.5
15,A45U G50A G63A G68C A69U,≤ 0.5
16,C46G C61G A65C,0.574
17,C46U C49G G68A,0.64
18,A45U C49U U64A,0.571
19,G44A C61G,0.597
20,G44A C49U C62A G67C,≤ 0.5
21,C46G U53A A65C,≤ 0.5
22,G44C C62U,0.902
23,C46U C49G G51C C66G,≤ 0.5
24,A45C A57U,0.682

row,Variant,yeast fitness
1,A45C A57C,0.573
2,C46A U64G,0.82
3,A45U U53C,0.793
4,C46G C66U,0.928
5,C46G C66G,0.986
6,C46G G51A,0.766
7,C46G G51C,0.591
8,A45C C46G G51C,0.546
9,A45U A57G,0.917
10,A45C C49G G58C,≤ 0.5
11,C46A A65U,0.843
12,C46A A65C,0.973
13,A45U C46A G63A,1.06
14,G44C G52A A69G,≤ 0.5
15,U47A G67A,0.765
16,G44C G63C G68A,≤ 0.5
17,C46G A65C,0.97
18,C46G A65G,0.897
19,C46G A65U,0.992
20,A45G U54C,0.774
21,U47A A70G,0.921
22,U47A A70U,1.06
23,C46G C49A U54C G58C,≤ 0.5
